Assay results reported in ChEMBL document CHEMBL2429865, “Withaferin A, a steroidal lactone from Withania somnifera, induces mitotic catastrophe and growth arrest in prostate cancer cells” (2013).
Calls of active or inactive are those of the source. The rule behind the calls is not given here.

Experiments:
[1] = molecular target: T1, Serine/threonine-protein kinase Chk1 (Homo sapiens) (UniProt O14757); assay: Activation of Chk1 in human PC3 cells assessed as phosphorylation of CDC25C at Ser216; assay type: cell-based; conditions: PC-3
T1 sequence (whole entry): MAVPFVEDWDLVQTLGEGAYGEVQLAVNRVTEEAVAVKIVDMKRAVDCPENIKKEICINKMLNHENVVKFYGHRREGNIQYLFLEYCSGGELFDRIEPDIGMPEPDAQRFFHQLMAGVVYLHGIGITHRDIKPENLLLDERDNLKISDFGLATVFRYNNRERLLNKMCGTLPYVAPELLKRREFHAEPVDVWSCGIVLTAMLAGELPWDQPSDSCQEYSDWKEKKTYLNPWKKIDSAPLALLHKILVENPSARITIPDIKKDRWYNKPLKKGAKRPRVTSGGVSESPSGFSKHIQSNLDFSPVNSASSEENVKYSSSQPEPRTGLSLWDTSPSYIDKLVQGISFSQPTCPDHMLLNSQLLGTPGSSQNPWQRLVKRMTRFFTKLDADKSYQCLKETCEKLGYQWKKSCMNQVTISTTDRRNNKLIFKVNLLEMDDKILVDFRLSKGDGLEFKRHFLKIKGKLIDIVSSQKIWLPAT
Procedure, shortened: (§1)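 Lysates of vehicle- or drug-treated PC-3 cells are diluted in kinase buffer and added to wells precoated with recombinant Cdc25C substrate. Phosphorylation is started with Mg2+ and ATP. Phospho-Cdc25C Ser216 is detected with an HRP-conjugated antibody and TMB colour with stop reagent. The Cdc2-cyclin B1 line uses a parallel kit of the same format.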

PC-3 [2] = assay: Mitotic arrest in human PC3 cells assessed as defect in depolymerization of tubulin-alpha by DAPI staining-based confocal microscopic analysis; assay type: functional, cell-based
Procedure, shortened: (§2)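 PC-3 cells on coverslips are grown to 60% confluence and treated for 24 h. They are fixed in 4% paraformaldehyde for 20 min at room temperature, permeabilized with 0.2% Triton X-100 for 20 min, and immunostained for pH3 (Ser10), Aurora B or α-tubulin with Alexa Fluor secondaries, rhodamine-phalloidin and DAPI. Imaging is by laser scanning confocal microscopy.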

[3] = molecular target: Tubulin alpha (Homo sapiens) (UniProt P0DPH7+P68366+Q71U36+P68363+Q9BQE3+Q6PEY2+A6NHL2+Q9NY65); assay: Inhibition of tubulin-alpha (unknown origin) polymerization by fluorescence-based assay; assay type: protein assay; conditions: TDE = time-dependent effect
[4] = molecular target: Cyclin-dependent kinase 1 (Homo sapiens) (UniProt P06493); assay: Reduction in CDC2 phosphorylation at Tyr15 in human PC3 cells at 1 uM after 12 to 24 hrs by Western blotting analysis; assay type: cell-based; conditions: PC-3
Chain of Cyclin-dependent kinase 1 (Homo sapiens) (P06493 whole entry, looked up): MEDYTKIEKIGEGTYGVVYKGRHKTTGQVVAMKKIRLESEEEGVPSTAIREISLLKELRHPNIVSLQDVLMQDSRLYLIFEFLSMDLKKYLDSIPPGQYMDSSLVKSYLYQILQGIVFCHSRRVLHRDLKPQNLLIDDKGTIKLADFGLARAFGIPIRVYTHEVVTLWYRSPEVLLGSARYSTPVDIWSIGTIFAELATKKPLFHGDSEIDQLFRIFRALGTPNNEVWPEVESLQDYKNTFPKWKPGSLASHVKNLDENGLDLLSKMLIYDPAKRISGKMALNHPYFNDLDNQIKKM
Procedure, shortened: (§3)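 PC-3 cells are treated with 1 μM for various times. Lysates are made in M-PER buffer with protease inhibitor cocktail, and 25 μg protein is immunoblotted for pWee1 (Ser642), Wee1, pCdc2 (Tyr15), Cdc25C (Ser216) and Myt-1, with β-actin as loading control.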

PC-3 [5] = assay: Cell cycle arrest in human PC3 cells assessed as accumulation at G2/M phase at 1 uM after 8 hrs by propidium iodide staining-based flow cytometry; assay type: functional
PC-3 [6] = assay: Growth inhibition of human PC3 cells assessed as loss of cell viability after 24 hrs by trypan blue exclusion assay; assay type: functional, cell-based
Procedure, shortened: (§4)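 PC-3 (DMEM) and DU-145 (RPMI-1640) cells, with 10% heat-inactivated FBS, are seeded at 3×10⁵ cells/well, cultured 24 h, then exposed to 0.5, 1, 2, 3 and 4 μM for 24 h at 37°C, 5% CO₂. DMSO is ≤0.002%. Viable cells are counted by trypan blue exclusion on a hemocytometer and expressed as % of DMSO control. IC50 is calculated. Mean ± SEM of three independent experiments.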

PC-3 [7] = assay: Upregulation of p21 protein expression in human PC3 cells at IC50 after 12 to 48 hrs by Western blotting analysis; assay type: functional, cell-based
[8] = molecular target: T1, Serine/threonine-protein kinase Chk1 (Homo sapiens); assay: Reduction in CHK1 phosphorylation at Ser345 in human PC3 cells at IC50 after 12 to 48 hrs by Western blotting analysis; assay type: cell-based; conditions: PC-3
[9] = molecular target: Aurora kinase B (Homo sapiens) (UniProt Q96GD4); assay: Induction of Aurora B-mediated histone H3 phosphorylation at Ser10 in human PC3 cells after 12 to 48 hrs by Western blotting analysis; assay type: cell-based; conditions: PC-3
Chain of Aurora kinase B (Homo sapiens) (Q96GD4 whole entry): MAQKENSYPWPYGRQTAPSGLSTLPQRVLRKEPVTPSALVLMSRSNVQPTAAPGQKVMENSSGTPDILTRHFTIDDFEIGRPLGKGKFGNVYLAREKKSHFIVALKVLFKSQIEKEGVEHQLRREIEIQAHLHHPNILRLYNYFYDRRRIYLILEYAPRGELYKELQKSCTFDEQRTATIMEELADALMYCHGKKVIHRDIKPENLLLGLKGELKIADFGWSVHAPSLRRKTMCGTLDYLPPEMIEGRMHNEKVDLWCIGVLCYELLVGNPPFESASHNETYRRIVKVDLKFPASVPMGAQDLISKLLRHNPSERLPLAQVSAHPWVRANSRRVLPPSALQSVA

PC-3 [10] = assay: Downregulation of cyclin B1 protein expression in human PC3 cells at IC50 after 12 to 48 hrs by Western blotting analysis; assay type: functional, cell-based
PC-3 [11] = assay: Upregulation of p21 mRNA expression in human PC3 cells at IC50 after 12 to 48 hrs by SYBR green staining-based RT-PCR analysis; assay type: functional, cell-based
PC-3 [12] = assay: Induction of cell cycle arrest in human PC3 cells assessed as accumulation at G2/M phase at 1 uM after 24 hrs by propidium iodide staining-based flow cytometry (reference value: 28.3%); assay type: functional
PC-3 [13] = assay: Effect on 14-3-3 protein expression in human PC3 cells at IC50 after 12 to 48 hrs by Western blotting analysis; assay type: functional, cell-based
PC-3 [14] = assay: Downregulation of Myt-1 protein expression in human PC3 cells at 1 uM after 12 to 48 hrs by Western blotting analysis; assay type: functional, cell-based; procedure, shortened: as §3
PC-3 [15] = assay: Mitotic arrest in human PC3 cells assessed as punctate distribution of Aurora B in centromeric region of chromosomes by DAPI staining-based confocal microscopic analysis; assay type: functional, cell-based; procedure, shortened: as §2
PC-3 [16] = assay: Mitotic arrest in human PC3 cells assessed as accumulation of phosphorylated histone H3 in nucleus by DAPI staining-based confocal microscopic analysis; assay type: functional, cell-based; procedure, shortened: as §2
PC-3 [17] = assay: Induction of cell cycle arrest in human PC3 cells assessed as accumulation at G2/M phase at 1 uM after 48 hrs by propidium iodide staining-based flow cytometry (reference value: 25.3%); assay type: functional
DU-145 [18] = assay: Cell cycle arrest in human DU145 cells assessed as accumulation at G2/M phase at 1 uM after 8 hrs by propidium iodide staining-based flow cytometry; assay type: functional
[19] = molecular target: Serine/threonine-protein kinase Chk2 (Homo sapiens) (UniProt O96017); assay: Reduction in CHK2 phosphorylation at Thr68 in human PC3 cells at IC50 after 12 to 48 hrs by Western blotting analysis; assay type: cell-based; conditions: PC-3
Chain of Serine/threonine-protein kinase Chk2 (Homo sapiens) (O96017 whole entry): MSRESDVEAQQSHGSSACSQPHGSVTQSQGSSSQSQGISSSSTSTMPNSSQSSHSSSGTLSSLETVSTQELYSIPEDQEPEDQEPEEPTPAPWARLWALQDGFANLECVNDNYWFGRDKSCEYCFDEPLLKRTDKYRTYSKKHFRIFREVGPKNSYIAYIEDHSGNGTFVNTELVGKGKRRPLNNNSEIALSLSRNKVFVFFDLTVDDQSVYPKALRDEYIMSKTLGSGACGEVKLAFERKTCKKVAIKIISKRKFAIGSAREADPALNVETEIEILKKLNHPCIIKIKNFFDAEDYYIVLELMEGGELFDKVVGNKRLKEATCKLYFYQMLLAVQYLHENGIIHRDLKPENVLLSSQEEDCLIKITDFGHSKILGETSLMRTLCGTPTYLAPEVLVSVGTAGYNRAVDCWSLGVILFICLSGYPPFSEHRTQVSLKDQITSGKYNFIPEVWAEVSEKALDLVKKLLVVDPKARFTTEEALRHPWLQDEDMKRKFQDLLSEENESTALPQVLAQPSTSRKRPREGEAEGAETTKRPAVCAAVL

DU-145 [20] = assay: Growth inhibition of human DU145 cells assessed as loss of cell viability after 24 hrs by trypan blue exclusion assay; assay type: functional, cell-based; procedure, shortened: as §4
DU-145 [21] = assay: Induction of cell cycle arrest in human DU145 cells assessed as accumulation at G2/M phase at 1 uM after 48 hrs by propidium iodide staining-based flow cytometry (reference value: 22%); assay type: functional
PC-3 [22] = assay: Upregulation of Aurora B protein expression in human PC3 cells at IC50 after 12 to 48 hrs by Western blotting analysis; assay type: functional, cell-based
[23] = molecular target: Cyclin-dependent kinase 1 (Homo sapiens) (UniProt P06493); assay: Reduction in CDC2 phosphorylation at Tyr15 in human PC3 cell cytoplasm at 1 uM after 24 hrs by immunofluorescence assay; conditions: PC-3
Procedure, shortened: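 PC-3 cells on coverslips at 60% confluence are treated with drug or DMSO for 24 h. They are fixed in 4% paraformaldehyde, permeabilized with 0.2% Triton X-100, and immunostained for pCdc2 (Tyr15) with Alexa Fluor secondary and DAPI counterstain. Images are taken by fluorescence/confocal microscopy.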

DU-145 [24] = assay: Induction of cell cycle arrest in human DU145 cells assessed as accumulation at G2/M phase at 1 uM after 24 hrs by propidium iodide staining-based flow cytometry (reference value: 22%); assay type: functional
[25] = molecular target: T2, M-phase inducer phosphatase 3 (Homo sapiens) (UniProt P30307); assay: Reduction in CDC25C phosphorylation at Ser216 in human PC3 cells at 1 uM after 12 to 24 hrs by Western blotting analysis; assay type: cell-based; conditions: PC-3; procedure, shortened: as §3
T2 sequence (whole entry): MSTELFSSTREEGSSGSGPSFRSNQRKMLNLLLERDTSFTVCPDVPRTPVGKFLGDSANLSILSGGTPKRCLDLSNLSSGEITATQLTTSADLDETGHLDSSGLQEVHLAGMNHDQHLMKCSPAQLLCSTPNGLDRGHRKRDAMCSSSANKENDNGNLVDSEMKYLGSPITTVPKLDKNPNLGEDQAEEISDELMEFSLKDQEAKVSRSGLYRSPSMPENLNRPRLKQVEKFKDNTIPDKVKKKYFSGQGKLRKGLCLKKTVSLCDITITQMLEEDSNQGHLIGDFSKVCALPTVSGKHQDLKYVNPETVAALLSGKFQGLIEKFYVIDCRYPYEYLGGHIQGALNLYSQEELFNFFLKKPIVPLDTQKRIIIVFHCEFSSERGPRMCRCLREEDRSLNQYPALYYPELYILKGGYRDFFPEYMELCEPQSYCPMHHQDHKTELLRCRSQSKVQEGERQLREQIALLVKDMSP

[26] = molecular target: Cyclin-dependent kinase 1/cyclin B1 (Homo sapiens) (UniProt P06493+P14635); assay: Activation of Cdc2/cyclin B in human PC3 cells; assay type: cell-based; conditions: PC-3; procedure, shortened: as §1
Chain of Cyclin-dependent kinase 1/cyclin B1 (Homo sapiens) (P06493 whole entry, looked up): as the sequence (P06493 whole entry, looked up) above
Chain of Cyclin-dependent kinase 1/cyclin B1 (Homo sapiens) (P14635 whole entry, looked up): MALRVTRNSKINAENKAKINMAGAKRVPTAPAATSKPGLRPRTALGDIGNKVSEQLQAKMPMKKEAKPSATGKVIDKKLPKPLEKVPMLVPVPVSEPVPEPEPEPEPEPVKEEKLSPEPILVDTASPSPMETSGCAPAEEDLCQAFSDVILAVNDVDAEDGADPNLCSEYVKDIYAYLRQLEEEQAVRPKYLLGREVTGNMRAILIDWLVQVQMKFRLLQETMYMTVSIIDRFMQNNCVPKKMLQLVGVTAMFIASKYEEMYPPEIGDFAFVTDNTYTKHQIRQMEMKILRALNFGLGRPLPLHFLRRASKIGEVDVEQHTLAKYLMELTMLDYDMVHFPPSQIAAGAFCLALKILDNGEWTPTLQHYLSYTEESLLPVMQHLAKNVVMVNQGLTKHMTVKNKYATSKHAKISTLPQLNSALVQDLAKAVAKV

PC-3 [27] = assay: Mitotic arrest in human PC3 cells assessed as distorted spindles and curving microtubule array by DAPI staining-based confocal microscopic analysis; assay type: functional, cell-based; procedure, shortened: as §2
[28] = molecular target: Wee1-like protein kinase (Homo sapiens) (UniProt P30291); assay: Induction of Wee1 phosphorylation at Ser642 in human PC3 cells at 1 uM after 12 to 24 hrs by Western blotting analysis; assay type: cell-based; conditions: PC-3; procedure, shortened: as §3
Chain of Wee1-like protein kinase (Homo sapiens) (P30291 whole entry, looked up): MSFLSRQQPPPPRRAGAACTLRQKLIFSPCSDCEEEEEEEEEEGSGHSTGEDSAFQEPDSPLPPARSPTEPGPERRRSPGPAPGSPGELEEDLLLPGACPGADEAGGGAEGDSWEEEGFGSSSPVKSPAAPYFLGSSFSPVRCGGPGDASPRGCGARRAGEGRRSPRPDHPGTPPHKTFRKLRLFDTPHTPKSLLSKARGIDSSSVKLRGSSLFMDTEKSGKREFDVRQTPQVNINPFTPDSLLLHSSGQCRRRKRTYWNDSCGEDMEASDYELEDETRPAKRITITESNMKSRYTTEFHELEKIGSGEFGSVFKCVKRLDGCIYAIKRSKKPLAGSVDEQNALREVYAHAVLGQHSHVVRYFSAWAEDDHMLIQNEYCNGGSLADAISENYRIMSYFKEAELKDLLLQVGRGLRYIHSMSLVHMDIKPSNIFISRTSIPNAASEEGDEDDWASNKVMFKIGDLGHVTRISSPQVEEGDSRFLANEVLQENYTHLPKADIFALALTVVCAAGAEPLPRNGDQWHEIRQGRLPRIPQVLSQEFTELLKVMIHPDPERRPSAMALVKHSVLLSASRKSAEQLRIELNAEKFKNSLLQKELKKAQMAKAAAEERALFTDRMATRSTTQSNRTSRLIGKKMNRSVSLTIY

PC-3 [29] = assay: Downregulation of cyclin E2 protein expression in human PC3 cells at IC50 after 12 to 48 hrs by Western blotting analysis; assay type: functional, cell-based
PC-3 [30] = assay: Downregulation of cyclin A2 protein expression in human PC3 cells at IC50 after 12 to 48 hrs by Western blotting analysis; assay type: functional, cell-based

Question: What does the source list for `CC1=C(CO)C(=O)O[C@@H]([C@@H](C)[C@H]2CC[C@H]3[C@@H]4C[C@H]5O[C@]56[C@@H](O)C=CC(=O)[C@]6(C)[C@H]4CC[C@]23C)C1` [WITHAFERIN A]?
Answer: Activity [1]: inactive; Activity (PC-3 [2]): Active; inhibition [3]: tde; Activity [4]: Active; Activity (PC-3 [5]): Active; growth inhibition (GI) (PC-3 [6]): Dose-dependent effect; Activity (PC-3 [7]): Active; Activity [8]: Active; Activity [9]: Active; Activity (PC-3 [10]): Active; Activity (PC-3 [11]): Active; Activity (PC-3 [12]): 62.7%; Activity (PC-3 [13]): inactive; Activity (PC-3 [14]): Active; Activity (PC-3 [15]): Active; Activity (PC-3 [16]): Active; Activity (PC-3 [17]): 60.7%; Activity (DU-145 [18]): Active; Activity [19]: Active; growth inhibition (GI) (DU-145 [20]): Dose-dependent effect; Activity (DU-145 [21]): 24.75%; Activity (PC-3 [22]): Active; Activity [23]: Active; Activity (DU-145 [24]): 36.75%; Activity [25]: Active; Activity [26]: inactive; Activity (PC-3 [27]): Active; Activity [28]: Active; Activity (PC-3 [29]): Active; Activity (PC-3 [30]): Active
